Assay results reported in ChEMBL document CHEMBL2311341, “Design, synthesis and inhibitory activities of naringenin derivatives on human colon cancer cells” (Bioorg Med Chem Lett, 2013).

Experiments:
[1] = biological target: Cyclin-dependent kinase 2/cyclin E1 (Homo sapiens) (UniProt P24864+P24941); test: Inhibition of CDK2/cyclinE (unknown origin) using histone-H1 and [gamma-33P]ATP at 10 uM by scintillation counting; format: protein-complex assay
Method in brief: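 CDK2/cyclin E was run under a commercial kinase-profiling protocol in 8 mM MOPS pH 7.0 with 0.2 mM EDTA, 0.1 mg/ml histone H1, 10 mM magnesium acetate and 10 micromolar ATP including γ-³³P-ATP (500 cpm/pmol). Incorporation was measured by scintillation counting, with the no-inhibitor count set as 100% activity. Runs were done in triplicate.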

[2] = system: Radical scavenging activity; test: Antioxidant activity assessed as DPPH radical scavenging activity by spectrophotometry; format: functional; parameters: concentration or dose not given beside the values
HCT-116 = test: Cytotoxicity against human HCT116 cells after 7 days by crystal violet staining based clonogenic assay; format: functional, cell-based; conditions: HCT-116, 168 h
Method in brief: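 HCT116 cells in DMEM with 10% heat-inactivated FBS, seeded at 5 × 10³ cells/well in 24-well plates, untreated or exposed to four compound concentrations for 7 days. Colonies were fixed with 6% glutaraldehyde and stained with 0.1% crystal violet, and survival density was read by densitometry. IC50 came from curve fitting. The whole experiment was repeated independently three times.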

Compound	inhibition [1]	Activity [2]	IC50 (HCT-116)
O=C1CC(c2ccc(O)cc2)Oc2cc(O)cc(O)c21 (racemic)	14.9%	59.3%	36.8 µM
O=C1O[C@H]([C@@H](O)CO)C(O)=C1O		89.1%	
CCOC(=O)N/N=C1\CC(c2ccc(O)cc2)Oc2cc(O)cc(O)c21 (configuration not stated)	62.3%	70.6%	4.35 µM
C=CCOc1cc(O)c2c(c1)OC(c1ccc(O)cc1)CC2=O (configuration not stated)	84%	20.7%	1.91 µM

More lines, main results first:

inhibition [1]	Compound	Activity [2]	IC50 (HCT-116)
83.6%	O=C(Oc1cc(O)c2c(c1)OC(c1ccc(O)cc1)CC2=O)c1cccs1 (configuration not stated)	11.2%	1.2 µM
42%	O=C(Oc1ccccc1)Oc1cc(O)c2c(c1)OC(c1ccc(O)cc1)CC2=O (configuration not stated)	15.9%	20 µM
48.9%	Cc1ccccc1C(=O)Oc1cc(O)c2c(c1)OC(c1ccc(O)cc1)CC2=O (configuration not stated)	14.2%	6.03 µM
42.1%	CC(C)C(=O)Oc1cc(O)c2c(c1)OC(c1ccc(O)cc1)CC2=O (configuration not stated)	15.4%	15.9 µM
